Reference: publication PMC3764597 (Carbohydrate research, 2013)
Several values for one entry are separate records, joined by “and”; a condition that tells them apart may be missing. Equal values may be shown once. Entries after “also recorded” stand apart in the source; their conditions may differ. Read-outs that look alike come from different tables or passages of the source.

What was measured:
[1] = cited from earlier work; for collapse pressure: room temperature; for "lift-off" temperature: linear alkanoic acids
[2] = Differential scanning calorimetry; type: physicochemical; details: DSC; for Transition temperature: 25 to 200 °C, 2.5 °C/min; for Enthalpy: phase transition, from integration of the thermograms
Outline: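 Dry surfactant (1.0–1.5 mg) sealed in hermetic aluminum pans against an empty sealed-pan reference. Instrument calibrated with indium for temperature and enthalpy. Scanned 25–200 °C at 2.5 °C/min. Transition enthalpies obtained by integrating the thermograms.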

[3] = MTS cytotoxicity assay in Hs27 cells; type: cell-based, human; details: human, Hs27 cells (foreskin fibroblasts)
Outline: (§1)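 Cells kept in DMEM with 10% heat-inactivated newborn calf serum plus penicillin/streptomycin/amphotericin B at 37 °C, 5% CO₂. Seeded 5,000 per well. Compound in DMSO added at 1–1000 μM for 18 h, then MTS for 2 h. A490 read with A650 reference, medium+MTS background subtracted. Viability given as % of DMSO-treated cells, triplicates. CC₅₀ by linear regression of the two points bracketing 50%.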

[4] = MTS cytotoxicity assay in Jurkat cells; type: cell-based, human; details: human, Jurkat cells (acute leukemia T lymphocytes)
Outline: (§2)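 Jurkat cells kept in RPMI with 10% heat-inactivated FBS plus antibiotics at 37 °C, 5% CO₂. Seeded 25,000 per well. Compound in DMSO at 1–1000 μM for 16 h, then MTS for 4 h. A490 read with A650 reference, background-corrected. Viability normalized to DMSO controls, triplicates. CC₅₀ from regression line through the two viabilities nearest 50%.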

[5] = test system: HaCaT, Hs27 and Jurkat cells; experiment: MTS cytotoxicity assay, statements summarised over the cell lines; type: cell-based; details: for toxicity (MTS assay), in words: all three cell lines (HaCaT, Hs27, Jurkat), concentrations 1 to 1000 μM
[6] = MTS cytotoxicity assay in HaCaT cells; type: cell-based, human; details: human, HaCaT cells (spontaneously immortalized keratinocytes)
Outline: as §1

Jurkat cells = experiment: Apoptosis/necrosis assay, annexin V-FITC staining and flow cytometry; type: cell-based; details: 20 h incubation, compounds added at their CC50
[7] = Langmuir monolayer compression isotherms at the air-water interface; type: physicochemical; details: for formation of stable monolayers at the air-water interface: 14 °C, 150 mM NaCl / 1.5 mM CaCl2 subphase; for "lift-off" temperature: πtrans versus temperature extrapolated to zero surface pressure
Outline: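 Subphase was 150 mM NaCl plus 1.5 mM CaCl₂ in purified water (pH 7.0), held at set temperatures by circulating bath, with impurities vacuumed off. Spread 50 μL of 1.662 mM surfactant in dichloromethane:methanol 9:1, let solvent evaporate, then compressed symmetrically at 10 mm/min (7.5 cm²/min). Wilhelmy platinum plate. Limiting area by extrapolating linear condensed region to zero pressure. Three independent runs.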

human Hs27 fibroblasts [8] = experiment: MTS cytotoxicity assay in Hs27 cells; type: cell-based; details: Hs27 cells, 18 h treatment then 2 h MTS, 1 to 1000 μM
Outline: as §1

[9] = test system: Jurkat human T-cell lymphoblastic leukemia cells; experiment: MTS cytotoxicity assay in Jurkat cells; type: cell-based; details: Jurkat cells, 16 h treatment then 4 h MTS, 1 to 1000 μM
Outline: as §2

[10] = test system: Spontaneously immortalized human keratinocytes (HaCaT); experiment: MTS cytotoxicity assay in HaCaT cells; type: cell-based; details: HaCaT cells, 18 h treatment then 2 h MTS, 1 to 1000 μM
Outline: as §1

[11] = test system: Jurkat human T-cell lymphoblastic leukemia cells; details: value of the previous study; cited from earlier work
human Hs27 fibroblasts [12] = details: Hs27 cells, value of the previous study; cited from earlier work
[13] = test system: Spontaneously immortalized human keratinocytes (HaCaT); details: HaCaT cells, value of the previous study; cited from earlier work
[14] = insoluble monolayers at the air-water interface

## 6-O-stearoyl galactopyranoside
[1]; [14]
  limiting molecular area: 32 Å^2
[1]
  collapse pressure: 66 mN/m

## 6-O-stearoyl glucopyranoside
[1]; [14]
  limiting molecular area: 44 Å^2
[1]
  collapse pressure: 43 mN/m

## CCCCCCn1cc(CO[C@@H]2OC[C@@H](O)[C@H](O)[C@H]2O)nn1 [Compound 5a, (1-Hexyl-1H-1,2,3-triazol-4-yl)methyl β-D-xylopyranoside]
[2]
  Transition temperature: 120.1 ± 0.8 °C
  Enthalpy: 6.45 ± 0.96 kcal/mol
[3]
  CC50 at 18 h: > 1000 µM
[4]
  CC50 at 16 h: > 1000 µM
[5]
  toxicity (MTS assay), in words: not toxic
[6]
  CC50 at 18 h: > 1000 µM

## CCCCCCCCn1cc(CO[C@@H]2OC[C@@H](O)[C@H](O)[C@H]2O)nn1 [Compound 5b, (1-Octyl-1H-1,2,3-triazol-4-yl)methyl β-D-xylopyranoside]
[2]
  Transition temperature: 126.9 ± 0.8 °C
  Enthalpy: 7.41 ± 1.2 kcal/mol
[3]
  CC50 at 18 h: 694 ± 3 µM
[4]
  CC50 at 16 h: 580 ± 60 µM
Jurkat cells
  mode of cell death (viable, apoptotic, necrotic cells): comparable with the positive controls for apoptosis
[6]
  CC50 at 18 h: 890 ± 50 µM

## CCCCCCCCCCn1cc(CO[C@@H]2OC[C@@H](O)[C@H](O)[C@H]2O)nn1 [Compound 5c, (1-Decyl-1H-1,2,3-triazol-4-yl)methyl β-D-xylopyranoside]
[2]
  Transition temperature: 133.6 ± 0.1 °C
  Enthalpy: 9.32 ± 0.48 kcal/mol
[3]
  CC50 at 18 h: 180 ± 50 µM
[4]
  CC50 at 16 h: 77 ± 9 µM
[5]; in both Jurkat and HaCaT cells, from CC50 values
  fold more toxic than 5b: approximately 8 fold
[6]
  CC50 at 18 h: 120 ± 30 µM

## CCCCCCCCCCCCn1cc(CO[C@@H]2OC[C@@H](O)[C@H](O)[C@H]2O)nn1 [Compound 5d, (1-Dodecyl-1H-1,2,3-triazol-4-yl)methyl β-D-xylopyranoside]
[2]
  Transition temperature: 130.1 ± 0.2 °C
  Enthalpy: 8.13 ± 0.48 kcal/mol
[3]
  CC50 at 18 h: > 1000 µM
[4]
  CC50 at 16 h: 26 ± 3 µM
[6]
  CC50 at 18 h: > 1000 µM

## CCCCCCCCCCCCCCn1cc(CO[C@@H]2OC[C@@H](O)[C@H](O)[C@H]2O)nn1 [Compound 5e, (1-Tetradecyl-1H-1,2,3-triazol-4-yl)methyl β-D-xylopyranoside]
[2]
  Transition temperature: 134.7 ± 0.4 °C
  Enthalpy: 9.8 ± 0.24 kcal/mol
[3]
  CC50 at 18 h: > 1000 µM
[4]
  CC50 at 16 h: > 1000 µM
[5]
  toxicity (MTS assay), in words: not toxic
[7]
  formation of stable monolayers at the air-water interface: formed stable monolayers
  "lift-off" temperature: 9.2 °C
[7]; subphase 14 °C
  Atrans: mean molecular area at phase transition: 68 Å^2/molecule and 68.5 ± 0.9 Å^2/molecule
  π max: maximum surface pressure (collapse pressure): 64.1 ± 0.5 mN/m
  π trans: surface pressure at phase transition: 5.6 mN/m and 5.6 ± 0.2 mN/m
[7]; subphase 17 °C
  Atrans: mean molecular area at phase transition: 53.6 ± 0.9 Å^2/molecule
  π max: maximum surface pressure (collapse pressure): 62.4 ± 1.4 mN/m
  π trans: surface pressure at phase transition: 11.3 ± 0.2 mN/m
[7]; subphase 22 °C
  Atrans: mean molecular area at phase transition: 47.5 ± 0.2 Å^2/molecule
  π max: maximum surface pressure (collapse pressure): 59.4 ± 0.6 mN/m
  π trans: surface pressure at phase transition: 15.0 ± 0.1 mN/m
[7]; subphase 26 °C
  Atrans: mean molecular area at phase transition: 42.1 ± 0.7 Å^2/molecule
  π max: maximum surface pressure (collapse pressure): 53.0 ± 2.0 mN/m
  π trans: surface pressure at phase transition: 20.9 ± 0.2 mN/m
[7]; subphase 30 °C
  Atrans: mean molecular area at phase transition: 38 Å^2/molecule and 38.0 ± 1.2 Å^2/molecule
  π max: maximum surface pressure (collapse pressure): 47.0 ± 3.0 mN/m
  π trans: surface pressure at phase transition: 26 mN/m and 27.0 ± 0.5 mN/m
[6]
  CC50 at 18 h: > 1000 µM

## CCCCCCCCCCCCCCCCn1cc(CO[C@@H]2OC[C@@H](O)[C@H](O)[C@H]2O)nn1 [Compound 5f, (1-Hexadecyl-1H-1,2,3-triazol-4-yl)methyl β-D-xylopyranoside]
[2]
  Transition temperature: 134.9 ± 0.1 °C
  Enthalpy: 10.5 ± 0.48 kcal/mol
[3]
  CC50 at 18 h: > 1000 µM
[4]
  CC50 at 16 h: > 1000 µM
[5]
  toxicity (MTS assay), in words: not toxic
[7]
  formation of stable monolayers at the air-water interface: formed stable monolayers
  "lift-off" temperature: 20.2 °C
[7]; subphase 22 °C
  Atrans: mean molecular area at phase transition: 84.0 ± 2.0 Å^2/molecule
  π max: maximum surface pressure (collapse pressure): 64.0 ± 3.0 mN/m
  π trans: surface pressure at phase transition: 1.6 ± 0.2 mN/m
[7]; subphase 26 °C
  Atrans: mean molecular area at phase transition: 70.0 ± 2.0 Å^2/molecule
  π max: maximum surface pressure (collapse pressure): 58.6 ± 0.8 mN/m
  π trans: surface pressure at phase transition: 6.8 ± 0.1 mN/m
[7]; subphase 30 °C
  Atrans: mean molecular area at phase transition: 65.0 ± 2.0 Å^2/molecule
  π max: maximum surface pressure (collapse pressure): 53.6 ± 1.0 mN/m
  π trans: surface pressure at phase transition: 9.9 ± 0.1 mN/m
[7]; subphase 33 °C
  Atrans: mean molecular area at phase transition: 61.0 ± 2.0 Å^2/molecule
  π max: maximum surface pressure (collapse pressure): 51.6 ± 0.4 mN/m
  π trans: surface pressure at phase transition: 11.6 ± 0.3 mN/m
[7]; subphase 37 °C
  Atrans: mean molecular area at phase transition: 51 Å^2/molecule and 51.2 ± 0.9 Å^2/molecule
  π max: maximum surface pressure (collapse pressure): 48.0 ± 2.0 mN/m
  π trans: surface pressure at phase transition: 18 mN/m and 18.4 ± 0.4 mN/m
[6]
  CC50 at 18 h: > 1000 µM

## O[C@@H]1[C@@H](O)[C@H](OCc2cn(CCC(F)(F)C(F)(F)C(F)(F)C(F)(F)C(F)(F)C(F)(F)F)nn2)OC[C@H]1O [Compound 5g, (1-(3,3,4,4,5,5,6,6,7,7,8,8,8-Tridecafluorooctyl)-1H-1,2,3-triazol-4-yl)methyl β-D-xylopyranoside]
[2]
  Transition temperature: 158 °C and 158.8 ± 0.2 °C
  Enthalpy: 10.8 ± 0.24 kcal/mol
[3]
  CC50 at 18 h: > 1000 µM
[4]
  CC50 at 16 h: > 1000 µM
[5]
  toxicity (MTS assay), in words: not toxic; also recorded: no measurable inhibition of cell viability
[6]
  CC50 at 18 h: > 1000 µM

## CCCCCCCCCCCCCCCC(=O)O [hexadecanoic acid]
[1]
  "lift-off" temperature: ~26 °C

## CCCCCCCCCCCCCC(=O)O [tetradecanoic acid]
[1]
  "lift-off" temperature: approximately 7 °C

## CCCCCCCCS[C@@H]1O[C@H](CO)[C@@H](O)[C@H](O)[C@H]1O [β-OTG, β-octyl thioglucopyranoside, reference compound]
Human Hs27 fibroblasts [8]
  CC50: 380 ± 30 µM
[9]
  CC50: 310 ± 40 µM
[10]
  CC50: 490 ± 60 µM

## CCCCCCCCO[C@@H]1OC[C@@H](O)[C@H](O)[C@H]1O [β-OXP, β-octyl xylopyranoside]
[11]
  CC50: 460 ± 13 µM
Human Hs27 fibroblasts [12]
  CC50: 760 ± 50 µM
[13]
  CC50: 850 ± 30 µM

## n-nonyl glucosamine
[1]; 25 °C
  limiting molecular area: 46 Å^2/molecule

## n-octyl glucosamine
[1]; 25 °C
  limiting molecular area: 48 Å^2/molecule
